Consider nine compounds from PubChem BioAssay AID651575 (The Scripps Research Institute Molecular Screening Center, 2012).

The test system of this test is Huh-7.5 HCV J6/JFH-1 infection, RT-qPCR viral RNA, 48 h. The test can be described thus: blockade of HCV J6/JFH-1 infection of hepatoma cells – cell-based, RT-qPCR viral RNA, Huh-7.5, powder samples, counter-screen for HCV core dimerization inhibitor project, late-stage follow-up (AID 651575). Put shortly:
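System – Huh-7.5 cells infected with HCV genotype 2a J6/JFH-1 · Probe or stimulus – J6/JFH-1 HCV co-added with compound · Incubation – 24 h infection with compound, then 48 h compound · Technique – Taqman real-time RT-qPCR of HCV RNA, Ct values · Read-out basis – IC50 from four-parameter variable-slope fit of percent inhibition, total-RNA-normalized · Replicates – triplicates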
Background: Real-time PCR tracks product formation cycle by cycle.
On to `Cc1ccc(Cc2c(C)nc3nc(SCC(=O)NCCN4CCOCC4)nn3c2C)cc1`, for which the IC50 (as a rule, the point on the concentration scale where inhibition reaches its midpoint) was 312 nM. Turning to `Cc1ccc(Cc2c(C)nc3nc(SCC(=O)NCCN4CCCCCC4)nn3c2C)cc1`, the IC50 was 191 nM. The same measure for `Cc1ccc(Cc2c(CCc3ccccc3)nc3nc(SC(Cc4ccccc4)C(=O)NCCN4CCOCC4)nn3c2C)cc1` (centres undefined): 286 nM. For `Cc1ccc(Cc2c(C)nc3nc(SCC(=O)NCCN4CCCN(S(=O)(=O)c5ccc(C)cc5)CC4)nn3c2C)cc1`, the 50% inhibitory concentration (IC50) was 4 nM.

Turning to `Cc1ccc(Cc2c(C)nc3nc(SCC(=O)NCCN4CCN(CCc5ccccc5)CC4)nn3c2C)cc1`, the IC50 was 294 nM. Turning to `Cc1ccc(Cc2c(C)nc3nc(SCC(=O)NCCN4CCCN(S(=O)(=O)c5ccccc5)CC4)nn3c2C)cc1`, the IC50 was 665 nM. For `Cc1ccc(Cc2c(C)nc3nc(SCC(=O)NCCN4CCNCC4)nn3c2C)cc1`, the IC50 is 2 nM. In the case of `Cc1ccc(Cc2c(C)nc3nc(SCC(=O)NCCN4CCN(Cc5ccc(F)cc5)CC4)nn3c2C)cc1`, the IC50 was 32 nM.

On to `Cc1ccc(Cc2c(C)nc3nc(SCC(=O)NCCN4CCCN(S(C)(=O)=O)CC4)nn3c2C)cc1`, for which the 50% inhibitory concentration (IC50) was 1240 nM.
